# Activity calls are given as the source filed them. No cut-off for these calls is given here.
# Columns and labels:
# [1] = test system: Fusobacterium nucleatum; experiment: Antibacterial activity against Fusobacterium nucleatum ATCC 25586 by microdilution technique in presence of 10% unstimulated whole salive; format: functional, organism-based
# In short: (§1)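 Broth microdilution growth assay, repeated in medium supplemented with 1% fetal bovine serum or with 10% unstimulated whole saliva.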
# [2] = test system: Prevotella intermedia; experiment: Antibacterial activity against Prevotella intermedia ATCC 25611 by microdilution technique; format: functional
# In short: (§2)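 Broth microdilution against each strain; MIC read as lowest concentration with no growth. Growth also expressed as percent of compound-free control (set to 100%). Triplicate assays, two independent experiments, mean ± SD; Student's t test, p < 0.01.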
# [3] = test system: U-937; experiment: Antiinflammatory activity in human U937 cells assessed as inhibition of LPS-induced IL6 secretion at 0.2 ug/ml after 24 hrs by ELISA relative to control; format: functional, cell-based
# In short: (§3)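 U937 monocytes differentiated with 10 ng/mL PMA for 48 h, then placed in RPMI-1% FBS. Pretreated 2 h with compound (0, 0.2, 1, 5 μg/mL), then stimulated with A. actinomycetemcomitans ATCC 29522 LPS (1 μg/mL) for 24 h. Cytokines and MMP-9 in supernatants measured by ELISA at 450 nm. Triplicates, two experiments, mean ± SD.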
# [4] = test system: Porphyromonas gingivalis; experiment: Bactericidal activity against Porphyromonas gingivalis ATCC 33277 at 40 ug/ml by microdilution technique; format: functional, organism-based
# In short: (§4)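 MBC: aliquots from wells without visible growth spread on agar plates and incubated five days under appropriate conditions; MBC is the lowest concentration giving no colonies.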
# [5] = test system: U-937; experiment: Antiinflammatory activity in human U937 cells assessed as inhibition of LPS-induced MMP9 secretion at 5 ug/ml after 24 hrs by ELISA relative to control; format: functional; settings: U-937, 24 h; in short: as §3
# [6] = test system: U-937; experiment: Antiinflammatory activity in human U937 cells assessed as inhibition of LPS-induced TNFalpha secretion after 24 hrs by ELISA; format: functional, cell-based; in short: as §3
# [7] = molecular target: Transcription factor p65 (Homo sapiens) (UniProt Q04206); experiment: Inhibition of LPS-induced NF-kappaB p65 activation in human U937 cells at 5 ug/ml after 1 hr relative to control; format: cell-based; settings: U-937
# In short: (§5)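 PMA-differentiated U937 macrophages pretreated with compound (5 μg/mL) for 1 h, then given LPS (1 μg/mL) for 1 h at 37 °C. Whole-cell extracts adjusted to 1 mg/mL protein. NF-κB p65 and AP-1 activation measured by TransAM kits; controls had no pretreatment.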
# [8] = molecular target: Matrix metalloproteinase-9 (Homo sapiens) (UniProt P14780); experiment: Inhibition of human MMP9 assessed as remaining activity at 100 ug/ml after 4 hrs by fluorimetric analysis relative to control
# In short: (§6)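 Active human recombinant MMP-9 (final 100 ng/mL) in TCNB buffer (50 mM Tris-HCl, 10 mM CaCl2, 150 mM NaCl, 0.05% Brij35, pH 7.5) with fluorescein-conjugated DQ gelatin (stock 1 mg/mL); compound final 0, 5, 25 or 100 μg/mL. Incubated 4 h at 37 °C in the dark; fluorescence at ex 490/em 520 nm.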
# [9] = test system: U-937; experiment: Antiinflammatory activity in human U937 cells assessed as inhibition of LPS-induced of IL6 secretion at 5 ug/ml after 24 hrs by ELISA relative to control; format: functional; in short: as §3
# [10] = test system: U-937; experiment: Antiinflammatory activity in human U937 cells assessed as inhibition of LPS-induced IL1-beta secretion after 24 hrs by ELISA; format: functional, cell-based; in short: as §3
# [11] = test system: Porphyromonas gingivalis; experiment: Antibacterial activity against Porphyromonas gingivalis ATCC 33277 by microdilution technique in presence of 10% unstimulated whole salive; format: functional, organism-based; in short: as §1
# [12] = molecular target: Matrix metalloproteinase-9 (Homo sapiens) (UniProt P14780); experiment: Inhibition of human MMP9 assessed as remaining activity at 25 ug/ml after 4 hrs by fluorimetric analysis relative to control; in short: as §6
# [13] = test system: Prevotella intermedia; experiment: Bactericidal activity against Prevotella intermedia ATCC 25611 at 20 ug/ml by microdilution technique; format: functional, organism-based; in short: as §4
# [14] = test system: Fusobacterium nucleatum; experiment: Antibacterial activity against Fusobacterium nucleatum ATCC 25586 by microdilution technique; format: functional, organism-based; in short: as §2
# [15] = test system: Prevotella intermedia; experiment: Antibacterial activity against Prevotella intermedia ATCC 25611 by microdilution technique in presence of 1% fetal bovine serum; format: functional, organism-based; in short: as §1
# [16] = test system: U-937; experiment: Antiinflammatory activity in human U937 cells assessed as inhibition of LPS-induced CCL5 secretion after 24 hrs by ELISA; format: functional, cell-based; in short: as §3
# [17] = test system: Prevotella intermedia; experiment: Antibacterial activity against Prevotella intermedia ATCC 25611 by microdilution technique in presence of 10% unstimulated whole salive; format: functional, organism-based; in short: as §1
# [18] = test system: U-937; experiment: Antiinflammatory activity in human U937 cells assessed as inhibition of LPS-induced IL8 secretion after 24 hrs by ELISA; format: functional, cell-based; in short: as §3
# [19] = molecular target: T1, Collagenase (Porphyromonas gingivalis) (UniProt P33437); experiment: Inhibition of Porphyromonas gingivalis ATCC 33277 collagenase assessed as remaining activity at 5 ug/ml after 4 hrs by fluorimetric analysis relative to control
# T1 sequence (whole entry): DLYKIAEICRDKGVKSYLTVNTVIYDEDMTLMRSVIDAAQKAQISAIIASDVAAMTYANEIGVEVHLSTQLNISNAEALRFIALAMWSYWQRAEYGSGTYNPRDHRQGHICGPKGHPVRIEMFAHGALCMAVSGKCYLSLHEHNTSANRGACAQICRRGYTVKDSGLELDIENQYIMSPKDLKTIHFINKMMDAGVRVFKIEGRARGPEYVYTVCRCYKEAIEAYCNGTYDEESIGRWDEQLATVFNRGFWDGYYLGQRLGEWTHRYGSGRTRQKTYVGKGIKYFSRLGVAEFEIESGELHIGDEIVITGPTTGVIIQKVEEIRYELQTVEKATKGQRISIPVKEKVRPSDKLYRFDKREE
# In short: (§7)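 Two-day P. gingivalis ATCC 33277 culture supernatant incubated with fluorescein-conjugated DQ type I collagen (stock 100 μg/mL) in TCNB buffer, compound final 0, 5, 25 or 100 μg/mL. Incubated 4 h in the dark at room temperature, then fluorescence read. Triplicates, mean ± SD.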
# [20] = test system: U-937; experiment: Cytotoxicity against human U937 cells assessed as loss of cell viability by MTT assay; format: cell-based
# In short: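 PMA-differentiated U937 macrophages exposed to LPS or compound (up to 5 μg/mL) under the 24 h stimulation protocol; viability checked by MTT assay.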
# [21] = test system: Fusobacterium nucleatum; experiment: Antibacterial activity against Fusobacterium nucleatum ATCC 25586 at 40 ug/ml assessed as growth inhibition by microdilution technique relative to untreated control; format: functional; settings: read-out: GI; in short: as §2
# [22] = test system: U-937; experiment: Antiinflammatory activity in human U937 cells assessed as inhibition of LPS-induced TNFalpha secretion at 5 ug/ml after 24 hrs by ELISA relative to control; format: functional; settings: U-937, 24 h; in short: as §3
# [23] = test system: Porphyromonas gingivalis; experiment: Antibacterial activity against Porphyromonas gingivalis ATCC 33277 by microdilution technique; format: functional; in short: as §2
# [24] = test system: Porphyromonas gingivalis; experiment: Antibacterial activity against Porphyromonas gingivalis ATCC 33277 by microdilution technique in presence of 1% fetal bovine serum; format: functional, organism-based; in short: as §1
# [25] = molecular target: Transcription factor Jun (Homo sapiens) (UniProt P05412); experiment: Inhibition of LPS-induced AP-1 activation in human U937 cells at 5 ug/ml after 1 hr relative to control; format: cell-based; settings: U-937; in short: as §5
# [26] = test system: U-937; experiment: Antiinflammatory activity in human U937 cells assessed as inhibition of LPS-induced IL1-beta secretion at 0.2 ug/ml after 24 hrs by ELISA relative to control; format: functional, cell-based; in short: as §3
# [27] = molecular target: Matrix metalloproteinase-9 (Homo sapiens) (UniProt P14780); experiment: Inhibition of human MMP9 assessed as remaining activity at 5 ug/ml after 4 hrs by fluorimetric analysis relative to control; in short: as §6
# [28] = test system: U-937; experiment: Antiinflammatory activity in human U937 cells assessed as inhibition of LPS-induced IL8 secretion at 5 ug/ml after 24 hrs by ELISA relative to control; format: functional; settings: U-937, 24 h; in short: as §3
# [29] = test system: U-937; experiment: Antiinflammatory activity in human U937 cells assessed as inhibition of LPS-induced CCL5 secretion at 5 ug/ml after 24 hrs by ELISA relative to control; format: functional; in short: as §3
# [30] = molecular target: T1, Collagenase (Porphyromonas gingivalis); experiment: Inhibition of Porphyromonas gingivalis ATCC 33277 collagenase assessed at 100 ug/ml after 4 hrs by fluorimetric analysis relative to control; in short: as §7
# [31] = test system: U-937; experiment: Antiinflammatory activity in human U937 cells assessed as inhibition of LPS-induced IL6 secretion after 24 hrs by ELISA; format: functional, cell-based; in short: as §3
# [32] = test system: Fusobacterium nucleatum; experiment: Antibacterial activity against Fusobacterium nucleatum ATCC 25586 by microdilution technique in presence of 1% fetal bovine serum; format: functional, organism-based; in short: as §1
# [33] = molecular target: T1, Collagenase (Porphyromonas gingivalis); experiment: Inhibition of Porphyromonas gingivalis ATCC 33277 collagenase assessed as remaining activity at 25 ug/ml after 4 hrs by fluorimetric analysis relative to control; in short: as §7
# [34] = molecular target: T1, Collagenase (Porphyromonas gingivalis); experiment: Inhibition of Porphyromonas gingivalis ATCC 33277 collagenase assessed as remaining activity at 100 ug/ml after 4 hrs by fluorimetric analysis relative to control; in short: as §7
# [35] = test system: U-937; experiment: Antiinflammatory activity in human U937 cells assessed as inhibition of LPS-induced IL1-beta secretion at 5 ug/ml after 24 hrs by ELISA relative to control; format: functional; in short: as §3
# [36] = test system: Prevotella intermedia; experiment: Antibacterial activity against Prevotella intermedia ATCC 25611 assessed as growth inhibition at 5 ug/ml by microdilution technique relative to untreated control; format: functional; settings: read-out: GI; in short: as §2
# [37] = test system: Prevotella intermedia; experiment: Antibacterial activity against Prevotella intermedia ATCC 25611 at 40 ug/ml assessed as growth inhibition by microdilution technique relative to untreated control; format: functional; settings: read-out: GI; in short: as §2
# Chain of Matrix metalloproteinase-9 (Homo sapiens) (P14780 whole entry): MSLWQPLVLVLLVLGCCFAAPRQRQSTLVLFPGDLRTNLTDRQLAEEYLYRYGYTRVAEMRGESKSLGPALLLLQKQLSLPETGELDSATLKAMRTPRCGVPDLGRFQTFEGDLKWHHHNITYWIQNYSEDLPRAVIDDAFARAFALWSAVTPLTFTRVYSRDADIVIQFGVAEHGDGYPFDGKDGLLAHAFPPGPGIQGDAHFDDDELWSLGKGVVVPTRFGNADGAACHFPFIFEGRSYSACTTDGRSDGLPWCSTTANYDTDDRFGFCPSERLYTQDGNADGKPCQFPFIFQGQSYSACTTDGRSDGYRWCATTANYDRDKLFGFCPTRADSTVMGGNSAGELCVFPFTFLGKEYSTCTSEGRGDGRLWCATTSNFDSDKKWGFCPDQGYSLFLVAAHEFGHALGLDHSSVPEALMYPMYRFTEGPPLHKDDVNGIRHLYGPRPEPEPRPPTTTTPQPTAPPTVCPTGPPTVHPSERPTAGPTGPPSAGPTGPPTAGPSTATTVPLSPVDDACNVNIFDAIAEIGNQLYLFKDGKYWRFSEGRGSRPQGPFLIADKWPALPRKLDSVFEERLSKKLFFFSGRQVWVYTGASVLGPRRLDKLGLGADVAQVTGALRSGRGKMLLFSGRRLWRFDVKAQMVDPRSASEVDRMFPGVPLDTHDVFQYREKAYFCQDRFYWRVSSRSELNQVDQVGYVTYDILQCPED
# Chain of Transcription factor p65 (Homo sapiens) (Q04206 whole entry): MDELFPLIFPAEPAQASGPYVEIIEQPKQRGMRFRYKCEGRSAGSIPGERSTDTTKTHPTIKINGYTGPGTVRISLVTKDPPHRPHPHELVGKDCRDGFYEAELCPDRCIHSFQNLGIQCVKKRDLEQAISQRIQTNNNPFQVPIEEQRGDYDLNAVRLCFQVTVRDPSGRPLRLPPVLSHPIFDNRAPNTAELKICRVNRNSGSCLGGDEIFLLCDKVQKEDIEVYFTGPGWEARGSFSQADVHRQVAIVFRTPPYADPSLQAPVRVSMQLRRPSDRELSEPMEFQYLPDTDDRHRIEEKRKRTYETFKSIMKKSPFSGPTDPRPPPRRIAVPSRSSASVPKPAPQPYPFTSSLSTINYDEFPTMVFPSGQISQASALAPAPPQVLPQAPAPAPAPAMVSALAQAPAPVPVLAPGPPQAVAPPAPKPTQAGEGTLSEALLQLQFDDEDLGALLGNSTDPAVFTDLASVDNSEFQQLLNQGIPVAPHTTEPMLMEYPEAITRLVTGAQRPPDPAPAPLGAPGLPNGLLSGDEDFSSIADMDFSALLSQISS
# Chain of Transcription factor Jun (Homo sapiens) (P05412 whole entry): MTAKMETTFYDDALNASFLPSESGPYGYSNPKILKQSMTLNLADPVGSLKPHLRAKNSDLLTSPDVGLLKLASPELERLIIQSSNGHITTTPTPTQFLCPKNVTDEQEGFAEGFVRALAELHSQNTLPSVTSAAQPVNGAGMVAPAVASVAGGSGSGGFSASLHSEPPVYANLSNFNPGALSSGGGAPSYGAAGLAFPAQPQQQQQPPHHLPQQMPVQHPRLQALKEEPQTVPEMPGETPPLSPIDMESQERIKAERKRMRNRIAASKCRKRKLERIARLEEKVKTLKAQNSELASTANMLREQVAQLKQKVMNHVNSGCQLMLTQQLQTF
structure (smiles),measurement,setting,value
O=C(/C=C/c1ccc(O)cc1)c1ccc(O)cc1O [ISOLIQUIRITIGENIN],Activity,[1],Active
same,Activity,[2],Dose-dependent effect
same,MIC,[2],10 µg/mL
same,inhibition,[3],Active
same,inhibition,[4],inactive
same,inhibition at 5 µg/mL,[5],89%
same,inhibition,[6],Dose-dependent effect
same,inhibition,[7],Active
same,Activity,[8],67%
same,inhibition,[9],Active
same,inhibition,[10],Dose-dependent effect
same,Activity,[11],Active
same,Activity,[12],91%
same,inhibition,[13],Active
same,Activity,[14],Dose-dependent effect
same,Activity,[15],Active
same,inhibition,[16],Dose-dependent effect
same,Activity,[17],Active
same,inhibition,[18],Dose-dependent effect
same,Activity,[19],82%
same,Activity,[20],Non-toxic
same,inhibition of growth at 40 µg/mL,[21],70%
same,inhibition at 5 µg/mL,[22],87%
same,Activity,[23],Dose-dependent effect
same,MIC,[23],40 µg/mL
same,Activity,[24],Active
same,inhibition,[25],Active
same,inhibition,[26],Active
same,Activity,[27],97%
same,inhibition at 5 µg/mL,[28],34%
same,inhibition,[29],Active
same,inhibition,[30],52%
same,inhibition,[31],Dose-dependent effect
same,Activity,[32],Active
same,Activity,[33],78%
same,Activity,[34],48%
same,inhibition,[35],Active
same,inhibition of growth at 5 µg/mL,[36],58%
O=C1C[C@@H](c2ccc(O)cc2)Oc2cc(O)ccc21 [LIQUIRTIGENIN],inhibition at 5 µg/mL,[5],24%
same,inhibition,[7],39%
same,Activity,[8],87%
same,inhibition at 5 µg/mL,"[9]; U-937, 24 h",23%
same,Activity,[12],95%
same,Activity,[15],Active
same,Activity,[17],Active
same,inhibition of growth at 40 µg/mL,[37],85%
same,Activity,[19],83%
same,Activity,[20],Non-toxic
same,inhibition at 5 µg/mL,[22],17%
same,inhibition,[25],20%
same,Activity,[27],95%
same,inhibition at 5 µg/mL,[28],11%
same,inhibition at 5 µg/mL,"[29]; U-937, 24 h",24%
same,inhibition,[30],21%
same,Activity,[33],82%
same,Activity,[34],79%
same,inhibition at 5 µg/mL,"[35]; U-937, 24 h",34%

# Source: ChEMBL document CHEMBL1909532, “Comparative evaluation of two structurally related flavonoids, isoliquiritigenin and liquiritigenin, for their oral infection therapeutic potential” (J Nat Prod, 2011)
